According to ChEMBL document CHEMBL1142957, “Total structure and inhibition of tumor cell proliferation of laxaphycins” (J Med Chem, 2007):

Assays:
CCRF-CEM [1] = experiment: Cytotoxicity against drug-sensitive CCRF-CEM cells after 72 hrs; type: cell-based; conditions: Homo sapiens
Method in brief: (§1)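 Leukemic lymphoblasts (parent CCRF-CEM, Pgp-overexpressing CEM/VLB100, topo II-altered CEM/VM-1) grown in RPMI 1640 with 10% FCS and antibiotics, 37 °C, 5% CO2. Serial dilutions in medium added to 2 × 10⁵ cells/mL for 3 days, medium not renewed. Survivors counted on a Coulter counter. Triplicate, averaged.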

[2] = Cytotoxicity against teniposide-resistant CEM/VM1 cells after 72 hrs; type: cell-based; conditions: Homo sapiens, CEM-VM1, 72 h; method in brief: as §1
CCRF-CEM [3] = experiment: Ratio of IC50 for vinblastine-resistant CEM/VLB100 cells over IC50 for drug-sensitive CCRF-CEM cells; type: functional, Homo sapiens
[4] = Cytotoxicity against vinblastine-resistant CEM/VLB100 cells after 72 hrs; type: cell-based; conditions: Homo sapiens, CEM/VLB100, 72 h; method in brief: as §1
CCRF-CEM [5] = experiment: Ratio of IC50 for teniposide-resistant CEM/VM1 cells over IC50 for drug-sensitive CCRF-CEM cells; type: functional, Homo sapiens

Compound: CCCCCCC[C@@H]1CC(=O)N[C@@H](C(C)C)C(=O)N[C@@H]([C@@H](O)C(C)C)C(=O)N[C@@H](C)C(=O)N[C@H]([C@@H](O)C(C)C)C(=O)N[C@@H](CCC(N)=O)C(=O)N(C)[C@@H]([C@@H](C)CC)C(=O)N[C@H]([C@@H](O)C(N)=O)C(=O)N[C@@H]([C@@H](C)O)C(=O)N2C[C@H](O)C[C@H]2C(=O)N[C@H](CC(C)C)C(=O)N[C@@H]([C@@H](C)O)C(=O)N1 [LAXAPHYCIN B3]
- IC50 (CCRF-CEM [1]): 1500 nM
- IC50 [2]: 1450 nM
- Ratio IC50 (CCRF-CEM [3]): 0.9
- IC50 [4]: 1350 nM
- Ratio IC50 (CCRF-CEM [5]): 1
